Source: PubChem BioAssay
In the library only some 2.5% were active in any assay of this set; here they are far more common.
miR122 inh = inhibitors of miR-122 in Huh7 cells. Huh7 miR-122 Renilla luciferase sensor, 48 h; neutral wells = 0, positive control = 100. activation (reporter increase), % at 12.5 µM. hit rate 0.3% among 340,000. AID 602342;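 active = mean replicate activation score at least 90 and every replicate individually at or above 90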;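 note: higher luciferase means less miR-122 activity so hits act as miR-122 inhibitors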
S100A4 inh HTS = blocks human S100A4 binding to myosin IIA peptide. hit rate 0.14% among 360,000. inhibition, % at 10.7 µM. S100A4/TAMRA-MyoIIA peptide fluorescence polarization. P26447;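 active = mean inhibition of at least 70% across replicates, with every replicate also reaching that level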
Target sequence (P26447 whole entry, looked up): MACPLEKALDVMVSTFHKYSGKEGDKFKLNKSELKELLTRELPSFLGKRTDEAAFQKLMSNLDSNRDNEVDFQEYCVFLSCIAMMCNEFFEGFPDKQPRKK
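Assay system: human S100A4 monomer with TAMRA-labelled myosin IIA peptide / Buffer or medium: Calcium-containing HEPES buffer, pH 7.2 / Reagent: TAMRA-labelled myosin IIA heavy-chain peptide probe, 5 nM / Compound: one dose per compound / Timing: polarization read 5 min after assay mix addition, stable 5–60 min / Benchmarks: neutral control DMSO, positive control TFP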
E-sel inducer = E-selectin induction on HUVECs. HUVEC E-selectin immunofluorescence imaging; normalized: neutral wells 0, TNF-alpha wells 100. activation, % at 7.58 µM. hit rate 0.37% among 260,000. AID 686992;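 active = mean E-selectin-positive cell signal at least 10% of the positive control, reached in at least 60% of replicates, without over 20% cell loss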
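System: HUVEC / Compound: single concentration / Signal: immunofluorescence imaging / Read-out: percent E-selectin-positive cells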
FGF22 binding = binders of recombinant human FGF22 by thermal shift; Q9HCT0; SYPRO orange fluorescence; percent of sucrose octasulfate shift, DMSO zero; activity (Tm shift, normalised), % at 9.99 µM; hit rate 1.5% among 340,000; AID 651658;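 active = mean Tm shift, scaled 0 neutral to 100 positive control, at about 1.3% or above, every replicate too, limit read from the data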
Target sequence (Q9HCT0 whole entry, looked up): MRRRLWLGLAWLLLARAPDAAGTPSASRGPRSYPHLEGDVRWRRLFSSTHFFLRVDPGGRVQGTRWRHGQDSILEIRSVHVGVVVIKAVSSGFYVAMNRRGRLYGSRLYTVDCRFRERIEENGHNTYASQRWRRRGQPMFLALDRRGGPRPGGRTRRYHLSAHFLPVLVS
SIRT5 inh = inhibitors of human sirtuin-5 desuccinylase | inhibition, % at 15 µM | AID 652115 | hit rate 1.1% among 330,000 | Purified SirT5, succinyl-peptide AMC, trypsin-coupled fluorescence | Q9NXA8; in the data active = inhibition above about 15%
Target sequence (Q9NXA8 whole entry, looked up): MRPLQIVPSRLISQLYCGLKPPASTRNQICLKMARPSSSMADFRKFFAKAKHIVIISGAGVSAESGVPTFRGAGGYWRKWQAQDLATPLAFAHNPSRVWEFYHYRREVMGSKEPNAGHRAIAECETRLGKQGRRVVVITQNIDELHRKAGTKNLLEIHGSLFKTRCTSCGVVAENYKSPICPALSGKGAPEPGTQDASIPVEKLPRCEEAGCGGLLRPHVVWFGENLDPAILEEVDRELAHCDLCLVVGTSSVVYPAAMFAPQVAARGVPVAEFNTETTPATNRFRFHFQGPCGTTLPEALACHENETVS
The depositor's hits bear a star; / = no result given; ! = a repeat was not active; [ ] = dose if it differs, or a comment.

SMILES	miR122 inh	S100A4 inh HTS	E-sel inducer	FGF22 binding	SIRT5 inh
CCCn1c(SCC(=O)Nc2cc(C)on2)nc2c1c(=O)n(C)c(=O)n2C	-4.8	/	/	/	/
COc1ccc(C2Nc3ccccc3C(=O)N2NC(C)=O)cc1OC (centres undefined)	/	13.8	2.9	0.2	-6.9
Cc1noc(C)c1NC(=O)Nc1ccc2c(c1)C(=O)N([C@@H](C)CO)C[C@H](C)[C@H](CN(C)Cc1ccc(Cl)c(Cl)c1)O2	-5.7[16.7 µM]	0.3	-5.3	-0.1	0.6
O=C(COC(=O)c1ccc([N+](=O)[O-])s1)NC(=O)NCc1ccccc1	-3.9	3.2	/	43.1*	-4.6
Clc1ccc(-c2nnc(CNC3CC3)o2)cc1	-1.1	-0.3	/	43.3*	1.9
COc1ccc(NC(=O)c2cccc(N3C(=O)C4C5C=CC(C5)C4C3=O)c2)c(OC)c1 (centres undefined)	-8.0	0.8	0.0	0.0	2.3
CCCn1c(SCC(=O)NC(=O)NC(C)(C)C)n[nH]c1=O	/	-2.3	1.5	43.2*	0.1
Cc1cccc(S(=O)(=O)N2C[C@H]3[C@@H](c4ccccc42)[C@@H](CO)N3CC2CCCC2)c1	42.9[16.7 µM]	1.1	-0.1	-0.9	15.0*
Cc1noc(C)c1NC(=O)Nc1ccc2c(c1)CC(=O)N([C@H](C)CO)C[C@H](C)[C@H](CN(C)S(=O)(=O)c1ccc(F)cc1)O2	0.5[16.7 µM]	-11.8	-0.2	0.5	-7.9
CN(C)S(=O)(=O)c1cccc(C(=O)Nc2ccccc2)c1	/	-1.4	-0.8	43.2*	-1.7
CC(C)NC(=O)Nc1ccc2c(c1)CC(=O)N([C@H](C)CO)C[C@H](C)[C@@H](CN(C)Cc1ccc(Cl)c(Cl)c1)O2	-1.2[16.7 µM]	-0.3	-7.0	-0.4	4.1
C/C(=N\NC(=O)COc1ccc(C(C)(C)C)cc1)c1ccc(N2CCOCC2)cc1	/	-0.8	/	44.0*	-1.1
CCCCNC(=O)C1(C)CCCCN1C(=O)c1csnn1 (centres undefined)	-5.4	1.3	1.5	43.9*	/
N#Cc1ccc(NC(=O)COC(=O)c2cccc(S(=O)(=O)N3CCCC3)c2)cc1	-6.0	0.7	0.5	43.2*	/
COc1ccc(NC(=O)Nc2ccc3c(c2)C(=O)N([C@@H](C)CO)C[C@H](C)[C@H](CN(C)C(=O)NC2CCCCC2)OCCCC[C@@H](C)O3)cc1	-3.8[16.7 µM]	-2.2	-0.2	0.1	2.1
Cc1ccc(S(=O)(=O)N(C)C[C@H]2Oc3c(NC(=O)C4CCOCC4)cccc3C(=O)N([C@H](C)CO)C[C@H]2C)cc1	0.0[16.7 µM]	-16.4	1.3	0.0	0.9
C/C=C/c1ccc2c(c1)O[C@@H](CN(C)C(=O)NC1CCCCC1)[C@@H](C)CN([C@H](C)CO)S2(=O)=O	-2.9[16.7 µM]	-0.3	-0.2	0.0	3.3
CCn1ccnc1CNCc1cn(-c2cc(C)ccc2C)nc1-c1ccccc1	/	-7.8	0.0	43.1*	1.4
NC(=O)c1cc(C(=O)c2ccccc2Cl)c[nH]1	/	-4.1	/	42.9*	0.7
CN1/C(=C\C(=O)Nc2ccc(Cl)cc2)C(C)(C)c2ccccc21	/	-15.1	/	43.6*	4.7
O=C(C[C@@H]1C[C@@H]2c3cc(NC(=O)Nc4ccccc4)ccc3O[C@@H]2[C@H](CO)O1)NCc1ccncc1	-6.5[16.7 µM]	7.7	-0.2	-0.2	-3.6
Cc1cc(C)nc(N/N=C/c2sccc2C)n1	/	-3.3	/	0.7	19.7*
Cc1cccc(NC(=O)NC(C)C(c2cccs2)N2CCOCC2)c1 (centres undefined)	/	-0.5	0.0	0.3	-0.3
O=C(NCC[C@@H]1CC[C@H](NC(=O)c2ccccc2F)[C@@H](CO)O1)c1ccc2c(c1)OCO2	-14.1[16.7 µM]	-6.1	-0.7	0.2	16.4*
O=C(NC1CCCCC1)[C@H]1[C@H](CO)[C@H]2Cn3c(ccc(-c4ccccc4)c3=O)[C@@H]1N2	/	-1.7	-0.1	/	-29.9
SMILES	miR122 inh	S100A4 inh HTS	E-sel inducer	FGF22 binding	SIRT5 inh
O=C(CCc1c[nH]c2ccccc12)Nc1ccc(Nc2ccncc2)cc1	/	21.7	2.8	1.0	/
CCCCN1C(=O)CC(SC2CC(=O)N(CCCC)C2=O)C1=O (centres undefined)	-1.6	-2.3	0.7	43.0*	/
CS(=O)(=O)N(Cc1ccco1)Cc1ccccc1Cl	34.8	-2.9	/	/	-0.2
C[C@@H]1CCCCO[C@@H](CN(C)C(=O)CCCN(C)C)[C@@H](C)CN([C@@H](C)CO)C(=O)c2cc(NC(=O)Nc3ccc(C(F)(F)F)cc3)ccc2O1	-8.0[16.7 µM]	/	-0.2	-0.7	/
O=C(C[C@@H]1CC[C@@H](NC(=O)C2CCC2)[C@@H](CO)O1)NCc1ccccc1Cl	/	-6.0	-2.0	0.1	-5.1
O=C(C1CCC1)N1CCc2cc(S(=O)(=O)NCc3ccco3)ccc21	176.7*	/	/	/	/
O=C(COC(=O)c1ccc([N+](=O)[O-])s1)NCCc1ccccc1	5.3	3.2	/	/	2.0
COCC(=O)N(C)C[C@H]1Oc2cc(-c3ccc(F)cc3)ccc2S(=O)(=O)N([C@@H](C)CO)C[C@H]1C	-12.4[16.7 µM]	-4.4	125.4*	0.0	13.3
COc1ccc(N(C)S(=O)(=O)c2cccc(C(=O)Nc3ccc4c(c3)OCCO4)c2)cc1	9.1	5.5	0.0	43.5*	-0.7
CCCN1[C@@H]2c3ccc(C4=CCCC4)c(=O)n3C[C@@H]2[C@@H](CO)[C@@H]1C(=O)NCC	2.4[16.7 µM]	-2.2	-1.0	0.2	17.7*
CO[C@@H]1CN(C)C(=O)c2cc(NC(=O)c3cccc(F)c3)ccc2OC[C@H](C)NC[C@@H]1C	-3.7[16.7 µM]	-1.0	0.1	0.9	2.2
NC(=O)c1ccsc1NC(=O)CSc1ccccc1F	/	-6.6	/	/	1.4
Cc1cn(CC(=O)NCCCc2ccccc2)c(=O)[nH]c1=O	-3.2	27.9	0.3	-0.3	-4.7
CCOc1cc(CO)cc(Br)c1OCC(=O)Nc1ccccc1C	-2.2	1.8	1.3	42.9*	-0.7
O=C(O)CCC(=O)Nc1ccccc1C(=O)NCCc1ccccc1	/	-0.9	-0.3	0.5	-1.9
O=C(C[C@H]1CC[C@H]2[C@@H](COC[C@@H](O)CN2Cc2cc(F)ccc2F)O1)NCc1ccccc1	-0.7[16.7 µM]	-1.3	0.0	-0.2	-2.9
Cc1ccc(S(=O)(=O)N(C)C[C@@H]2OCCCC[C@@H](C)Oc3ccc(NS(=O)(=O)c4ccc(Cl)cc4)cc3C(=O)N([C@H](C)CO)C[C@H]2C)cc1	-16.8[16.7 µM]	-46.0	0.2	-0.2	23.4*
CC(=O)Nc1ccc(NC(=O)C2CCCN2C(=O)Nc2ccccc2[N+](=O)[O-])cc1 (centres undefined)	-6.7	1.4	4.0	0.4	20.5*
CCCNC(=O)C[C@H]1CC[C@H]2[C@H](COc3ccc(NC(=O)Cc4cccs4)cc3C(=O)N2C)O1	166.7*[16.7 µM]	/	0.1	0.1	/
